# pIC50: −log10 of the molar value.
# Key:
# [1] = target: Beta-secretase 1 (Homo sapiens) (UniProt P56817); assay: Inhibition of BACE1 (unknown origin) using BACE ED as substrate at 30.6 uM by EFC assay
# [2] = Cytotoxicity against mouse NIH/3T3 cells assessed as cell growth at 50 uM measured at 72 hrs by CyQuant proliferation assay relative to control; assay type: cell-based, NIH3T3; details: read-out: Activity
# Summary of the method: (§1)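 Single-concentration screen at 50 and 5 μM across the cancer lines and normal mouse NIH3T3 fibroblasts. Cell growth was read by CyQuant proliferation assay at 72 h. Values are expressed relative to DMSO-treated control. Done in triplicate, one experiment (n=1).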
# [3] = Cytotoxicity against human A2780S/CP5 cells assessed as cell growth at 50 uM measured at 72 hrs by CyQuant proliferation assay relative to control; assay type: functional; details: A2780S/CP5, 72 h, read-out: Activity; summary of the method: as §1
# [4] = Cytotoxicity against human A2780S cells assessed as cell growth at 5 uM measured at 72 hrs by CyQuant proliferation assay relative to control; assay type: functional; details: A2780, 72 h, read-out: Activity; summary of the method: as §1
# [5] = Cytotoxicity against human A2780S cells assessed as cell growth at 50 uM measured at 72 hrs by CyQuant proliferation assay relative to control; assay type: functional; details: A2780, 72 h, read-out: Activity; summary of the method: as §1
# [6] = Cytotoxicity against mouse NIH/3T3 cells assessed as cell growth at 5 uM measured at 72 hrs by CyQuant proliferation assay relative to control; assay type: cell-based, NIH3T3; details: read-out: Activity; summary of the method: as §1
# [7] = Cytotoxicity against human A2780S/CP5 cells assessed as cell growth at 5 uM measured at 72 hrs by CyQuant proliferation assay relative to control; assay type: functional; details: A2780S/CP5, 72 h, read-out: Activity; summary of the method: as §1
# [8] = Cytotoxicity against human U251MG cells assessed as cell growth at 50 uM measured at 72 hrs by CyQuant proliferation assay relative to control; assay type: functional; details: U-251, 72 h, read-out: Activity; summary of the method: as §1
# [9] = Cytotoxicity against human U251MG cells assessed as cell growth at 5 uM measured at 72 hrs by CyQuant proliferation assay relative to control; assay type: functional; details: U-251, 72 h, read-out: Activity; summary of the method: as §1
# A549 [10] = assay: Cytotoxicity against human A549 cells assessed as cell growth at 50 uM measured at 72 hrs by CyQuant proliferation assay relative to control; assay type: functional; details: A549, 72 h, read-out: Activity; summary of the method: as §1
# A549 [11] = assay: Cytotoxicity against human A549 cells assessed as cell growth at 5 uM measured at 72 hrs by CyQuant proliferation assay relative to control; assay type: functional; details: A549, 72 h, read-out: Activity; summary of the method: as §1
# MCF7 [12] = assay: Cytotoxicity against human MCF7 cells assessed as cell growth at 50 uM measured at 72 hrs by CyQuant proliferation assay relative to control; assay type: functional; details: MCF7, 72 h, read-out: Activity; summary of the method: as §1
# MCF7 [13] = assay: Cytotoxicity against human MCF7 cells assessed as cell growth at 5 uM measured at 72 hrs by CyQuant proliferation assay relative to control; assay type: functional; details: MCF7, 72 h, read-out: Activity; summary of the method: as §1
# [14] = target: Beta-secretase 1 (Homo sapiens) (UniProt P56817); assay: Inhibition of BACE1 (unknown origin) using BACE ED as substrate at 48.3 uM by EFC assay
# [15] = Cytotoxicity against human A2780S cells by CyQuant proliferation assay; assay type: functional, cell-based; details: A2780
# Summary of the method: (§2)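 CyQuant proliferation assay in A2780S, cisplatin-resistant A2780CP (SCP5) and U251MG cells. Cells were exposed to varying concentrations, maximum 50 μM, and compared with solvent-only treated cells. IC50 was determined from triplicates, two independent experiments (n=2).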
# [16] = Cytotoxicity against human A2780S/CP5 cells by CyQuant proliferation assay; assay type: functional, cell-based; summary of the method: as §2
# [17] = Cytotoxicity against human U251MG cells by CyQuant proliferation assay; assay type: functional, cell-based; details: U-251; summary of the method: as §2
# [18] = target: Beta-secretase 1 (Homo sapiens) (UniProt P56817); assay: Inhibition of BACE1 (unknown origin) using BACE ED as substrate at 31.8 uM by EFC assay
# [19] = target: Beta-secretase 1 (Homo sapiens) (UniProt P56817); assay: Inhibition of BACE1 (unknown origin) using BACE ED as substrate at 41.7 uM by EFC assay
# [20] = Cytotoxicity against mouse NIH/3T3 cells assessed as cell growth at 20 uM measured at 72 hrs by CyQuant proliferation assay relative to control; assay type: cell-based; details: nih3t3, 72 h
# [21] = Cytotoxicity against human A2780S cells assessed as cell growth at 20 uM measured at 72 hrs by CyQuant proliferation assay relative to control; assay type: functional; details: A2780, 72 h, read-out: Activity
# [22] = Cytotoxicity against human A2780S/CP5 cells assessed as cell growth at 20 uM measured at 72 hrs by CyQuant proliferation assay relative to control; assay type: functional; details: A2780S/CP5, 72 h, read-out: Activity
# [23] = Cytotoxicity against human U251MG cells assessed as cell growth at 20 uM measured at 72 hrs by CyQuant proliferation assay relative to control; assay type: functional; details: U-251, 72 h, read-out: Activity
# A549 [24] = assay: Cytotoxicity against human A549 cells assessed as cell growth at 20 uM measured at 72 hrs by CyQuant proliferation assay relative to control; assay type: functional; details: A549, 72 h, read-out: Activity
# MCF7 [25] = assay: Cytotoxicity against human MCF7 cells assessed as cell growth at 20 uM measured at 72 hrs by CyQuant proliferation assay relative to control; assay type: functional; details: MCF7, 72 h, read-out: Activity
# [26] = Cytotoxicity against mouse NIH/3T3 cells assessed as cell growth at 25 uM measured at 72 hrs by CyQuant proliferation assay relative to control; assay type: cell-based, NIH3T3; details: read-out: Activity
# [27] = Cytotoxicity against human A2780S cells assessed as cell growth at 25 uM measured at 72 hrs by CyQuant proliferation assay relative to control; assay type: functional; details: A2780, 72 h, read-out: Activity
# [28] = Cytotoxicity against human A2780S/CP5 cells assessed as cell growth at 25 uM measured at 72 hrs by CyQuant proliferation assay relative to control; assay type: functional; details: A2780S/CP5, 72 h, read-out: Activity
# [29] = Cytotoxicity against human U251MG cells assessed as cell growth at 25 uM measured at 72 hrs by CyQuant proliferation assay relative to control; assay type: functional; details: U-251, 72 h, read-out: Activity
# A549 [30] = assay: Cytotoxicity against human A549 cells assessed as cell growth at 25 uM measured at 72 hrs by CyQuant proliferation assay relative to control; assay type: functional; details: A549, 72 h, read-out: Activity
# MCF7 [31] = assay: Cytotoxicity against human MCF7 cells assessed as cell growth at 25 uM measured at 72 hrs by CyQuant proliferation assay relative to control; assay type: functional; details: MCF7, 72 h, read-out: Activity
# [32] = target: Beta-secretase 1 (Homo sapiens) (UniProt P56817); assay: Inhibition of BACE1 (unknown origin) using BACE ED as substrate at 31.4 uM by EFC assay
# [33] = target: Beta-secretase 1 (Homo sapiens) (UniProt P56817); assay: Inhibition of BACE1 (unknown origin) using BACE ED as substrate at 42 uM by EFC assay
# [34] = target: Beta-secretase 1 (Homo sapiens) (UniProt P56817); assay: Inhibition of BACE1 (unknown origin) using BACE ED as substrate at 39.6 uM by EFC assay
# [35] = target: Beta-secretase 1 (Homo sapiens) (UniProt P56817); assay: Inhibition of BACE1 (unknown origin) using BACE ED as substrate at 41.9 uM by EFC assay
# [36] = target: Beta-secretase 1 (Homo sapiens) (UniProt P56817); assay: Inhibition of BACE1 (unknown origin) using BACE ED as substrate at 42.6 uM by EFC assay
# Sequence of Beta-secretase 1 (Homo sapiens) (P56817 whole entry): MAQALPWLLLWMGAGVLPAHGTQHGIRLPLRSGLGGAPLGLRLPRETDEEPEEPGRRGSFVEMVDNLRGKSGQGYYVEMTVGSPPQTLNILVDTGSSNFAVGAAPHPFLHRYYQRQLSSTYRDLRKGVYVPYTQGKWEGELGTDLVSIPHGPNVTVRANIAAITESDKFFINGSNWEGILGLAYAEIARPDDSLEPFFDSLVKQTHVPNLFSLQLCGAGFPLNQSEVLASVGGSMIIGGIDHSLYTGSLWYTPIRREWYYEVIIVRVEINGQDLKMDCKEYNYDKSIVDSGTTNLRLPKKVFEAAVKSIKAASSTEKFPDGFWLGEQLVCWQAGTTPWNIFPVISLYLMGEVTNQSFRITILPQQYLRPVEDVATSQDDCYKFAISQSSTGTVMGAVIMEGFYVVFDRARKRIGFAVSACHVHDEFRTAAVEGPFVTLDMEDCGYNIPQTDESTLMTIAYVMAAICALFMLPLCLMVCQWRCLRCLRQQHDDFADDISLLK
Compound,"viability at 72 h, 50 µM [2] [%]",growth at 50 µM [3] [%],growth at 5 µM [4] [%],growth at 50 µM [5] [%],"viability at 72 h, 5 µM [6] [%]",growth at 5 µM [7] [%],growth at 50 µM [8] [%],growth at 5 µM [9] [%],growth at 50 µM (A549 [10]) [%],growth at 5 µM (A549 [11]) [%],growth at 50 µM (MCF7 [12]) [%],growth at 5 µM (MCF7 [13]) [%],further results
CCCCC(C)CCC/C=C\CCCCCCC(=O)NCCc1cc(Br)c(OCCCNC(=O)C2=NO[C@@]3(C=C(Br)C(OC)=C(Br)[C@H]3O)C2)c(Br)c1 (stereo not given in full),98,66,82,76,100,105,90,98,104,98,104,105,inhibition [1]: 60%
CNCCCOc1c(Br)cc(CCNC(=O)/C(Cc2ccc(O)c(Br)c2)=N/O)cc1Br,105,51,82,26,99,94,40,111,64,97,69,100,inhibition [14]: 48%; pIC50 [15]: < 4.30; pIC50 [16]: < 4.30; pIC50 [17]: < 4.30
COC1=C(Br)[C@@H](O)[C@]2(C=C1Br)CC(C(=O)NCCCOc1c(Br)cc(CCNC(=O)CCCCCCCCCCCC(C)C)cc1Br)=NO2,95,48,77,18,88,68,80,98,85,88,64,103,inhibition [18]: 57%
COC1=C(Br)[C@@H](O)[C@]2(C=C1Br)CC(C(=O)NCCCOc1c(Br)cc(CCN)cc1Br)=NO2 [ARAPLYSILLIN 1],7,22,8,14,38,11,30,32,17,16,71,36,inhibition [19]: 27%
COc1cc([C@@H]2c3cc4c(cc3[C@@H](O[C@@H]3O[C@@H]5CO[C@@H](C)O[C@H]5[C@H](O)[C@H]3O)[C@H]3COC(=O)[C@H]23)OCO4)cc(OC)c1O [ETOPOSIDE],,,,,,,,,,,,,Activity [20]: 46%; growth at 20 µM [21]: 35%; growth at 20 µM [22]: 33%; growth at 20 µM [23]: 21%; growth at 20 µM (A549 [24]): 49%; growth at 20 µM (MCF7 [25]): 46%
O=C(CCCCCCC(=O)Nc1ccccc1)NO [VORINOSTAT],,,,,,,,,,,,,"viability at 72 h, 25 µM [26]: 46%; growth at 25 µM [27]: 23%; growth at 25 µM [28]: 18%; growth at 25 µM [29]: 20%; growth at 25 µM (A549 [30]): 51%; growth at 25 µM (MCF7 [31]): 52%"
CCCCCCC(C)CCCCCCCCC(=O)NCCc1cc(Br)c(OCCCNC(=O)C2=NO[C@@]3(C=C(Br)C(OC)=C(Br)[C@H]3O)C2)c(Br)c1 (stereo not given in full),102,78,90,88,98,100,101,100,106,82,109,106,
CCCCCCC(C)CCCCCCCC(=O)NCCc1cc(Br)c(OCCCNC(=O)C2=NO[C@@]3(C=C(Br)C(OC)=C(Br)[C@H]3O)C2)c(Br)c1 (stereo not given in full),95,79,85,87,94,109,97,99,105,89,101,104,inhibition [32]: 70%
CNCCCOc1c(Br)cc(CCNC(=O)/C(Cc2cc(Br)c(OC)c(Br)c2)=N/O)cc1Br,3,10,11,13,101,29,30,17,11,42,58,50,inhibition [33]: 74%
COC1=C(Br)[C@@H](O)[C@]2(C=C1Br)CC(C(=O)NCCCOc1c(Br)cc(CCNC(=N)N)cc1Br)=NO2,25,8,78,12,100,45,32,94,48,85,24,98,inhibition [34]: 40%
COC1=C(Br)[C@@H](O)[C@]2(C=C1Br)CC(C(=O)NCCCOc1c(Br)cc(C(=O)O)cc1Br)=NO2,29,25,37,21,94,33,39,101,68,81,60,86,inhibition [35]: 35%
COc1c(Br)cc(C/C(=N\O)C(=O)NCCCOc2c(Br)cc(CCN)cc2Br)c(O)c1Br,104,9,60,9,102,96,20,111,21,96,27,97,inhibition [33]: 36%; pIC50 [15]: 4.70; pIC50 [16]: 4.40; pIC50 [17]: 4.30
COc1c(Br)cc(C/C(=N\O)C(=O)NCCc2cc(Br)c(OCCCN)c(Br)c2)cc1Br,16,12,81,11,105,78,24,107,24,92,26,95,inhibition [36]: 62%

# Reference: ChEMBL document CHEMBL3745713, “Bromotyrosine-derived metabolites from an Indonesian marine sponge in the family Aplysinellidae (Order Verongiida)” (Bioorg Med Chem Lett, 2016)
